This note sets out measurements from ChEMBL document CHEMBL1125652, “Kynurenic acid derivatives. Structure-activity relationships for excitatory amino acid antagonism and identification of potent and selective antagonists at the glycine site on the N-methyl-D-aspartate receptor” (J Med Chem, 1991).

The target in test [1] is Glutamate NMDA receptor. The test is described as follows: Inhibition of [3H]glycine binding to N-methyl-D-aspartate glutamate receptor of rat cortical membranes. It counts as cell membranes, Membrane. In outline:
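[3H]Glycine radioligand binding to rat cortical membranes. IC50 is the concentration inhibiting 50% of specific binding, taken from at least two experiments and given as the mean of two to four determinations (geometric mean).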

Test [2] concerns the target Glutamate receptor ionotropic, kainate (Rattus norvegicus) (UniProt P22756+Q01812+P42260+P42264+Q63273). In words: Apparent dissociation constant of [3H]kainate from Ionotropic glutamate receptor ionotropic kainate was determined in rat cortical slice preparation. The procedure, abridged: (§1)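 Rat cortical slice preparation; test compound antagonism of depolarizations evoked by agonists N-methyl-D-aspartic acid, quisqualic acid or kainic acid, expressed as apparent Kb.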

The target in test [3] is Glutamate NMDA receptor (Rattus norvegicus) (UniProt P35439+Q00959+Q00960+Q00961+Q62645+Q8VHN2+Q9R1M7). In words: Apparent dissociation constant of [3H]-glycine from N-methyl-D-aspartate glutamate receptor in rat cortical slice at 30 uM; Inactive. In outline:
as §1

Test [4] addresses Glutamate NMDA receptor. In words: Inhibition of [3H]glycine binding to glycine site of N-methyl-D-aspartate glutamate receptor in rat cortical membranes. Format: cell membranes, Membrane.
Test [5] addresses Glutamate receptor ionotropic, AMPA (Rattus norvegicus) (UniProt P19491+P19492+P19493+P19490). In words: Apparent dissociation constant of [3H]-AMPA from Quisqualate receptor of rat cortical slice at 30 uM; Inactive. Format: protein-complex assay. In outline:
as §1

Active and inactive are the calls of the source. The calls are words filed in the database; no cut-off is given here. Some results are limits rather than exact numbers.

Regarding `O=c1[nH]c2cc([N+](=O)[O-])c([N+](=O)[O-])cc2[nH]c1=O` [DNQX], the IC50 at Glutamate NMDA receptor [1] came to 4.5 µM. In other words, the single-digit micromolar range.

On to `COc1nc2cc(C)c(C)cc2nc1O`, for which the Kb in test [2] is 86 µM. Further, the Kb entry in test [3] and in test [5] was “inactive” throughout. This compound showed an IC50 at Glutamate NMDA receptor [4] greater than 100 µM.

Usually IC50 stands for the concentration that inhibits the measured activity by half.
